Experimental findings from ChEMBL document CHEMBL4118021, “Studies of TAK1-centered polypharmacology with novel covalent TAK1 inhibitors” (Bioorg Med Chem, 2017) are described below.

In assay [1] the target is Dual specificity mitogen-activated protein kinase kinase 2 (Homo sapiens) (UniProt P36507). The assay is described as follows: Inhibition of full length human MEK2 (1 to 400 residues) expressed in mammalian expression system assessed as enzyme activity at 10 uM by KINOMEScan assay relative to control. Details: scale not given: the % may be the effect or the level left. In a few lines: (§1)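 In vitro ATP-site competition binding assay (KinomeScan) across a panel of 456 kinases. Compound was tested at 1 and 10 μM. The read-out is the binding inhibition score relative to control.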

The target in assay [2] is Receptor-type tyrosine-protein kinase FLT3 (Homo sapiens) (UniProt P36888). The experiment in a line: Inhibition of human FLT3 (592 to 969 residues) expressed in bacterial expression system assessed as enzyme activity at 10 uM by KINOMEScan assay relative to control. Also noted: scale not given: the % may be the effect or the level left. Put shortly: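 In vitro ATP-site competition binding assay across a panel of 456 kinases, with compound tested at 1 and 10 μM.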

Assay [3] has as its target Cyclin-dependent kinase-like 2 (Homo sapiens) (UniProt Q92772). The experiment in a line: Inhibition of human CDKL2 (1 to 327 residues) expressed in bacterial expression system assessed as enzyme activity at 1 uM by KINOMEScan assay relative to control. Details: scale not given: the % may be the effect or the level left. In a few lines:
as §1

The target in assay [4] is Dihydropyrimidinase-related protein 2 (Homo sapiens) (UniProt Q16555). The assay is described as follows: Binding affinity to DPYSL2 in human NCI-H23 cells at 1 uM by mass spectrometry based pull down assay. It is filed as cell-based.
The target of assay [5] is T1, 80S Ribosome (Homo sapiens) (UniProt P08865+P42677+P62753+P15880+P23396+P61247+P62701+P22090+P46782+P62081+P62241+P46781+P46783+P62280+P25398+P62277+P62263+P62841+P62244+P62249+P08708+P62269+P39019+P60866+P63220+P62266+P62847+P62851+P62854+P62979+P62857+P62273+P62861+P39023+P36578+P46777+Q02878+P18124+P62424+P62917+P32969+P27635+P62906+P62913+P30050+P26373+P40429+P50914+P61313+P18621+Q07020+Q02543+P84098+P46778+P35268+P62829+P62750+P83731+P61254+P61353+P46776+P46779+P47914+P62888+P62899+P62910+P49207+P42766+P18077+Q9Y3U8+P83881+P61927+P61513+P63173+P62891+P62945+P05388+P05386). The assay is described as follows: Binding affinity to RPL35A in human NCI-H23 cells at 1 uM by mass spectrometry based pull down assay. Format: cell-based.

Assay [6] has as its target Ribosomal protein S6 kinase alpha-3 (Homo sapiens) (UniProt P51812). The experiment in a line: Binding affinity to RPS6KA3 in human NCI-H23 cells at 1 uM by mass spectrometry based pull down assay. Format: cell-based.
The target of assay [7] is T-complex protein 1 subunit epsilon (Homo sapiens) (UniProt P48643). The assay is described as follows: Binding affinity to CCT5 in human NCI-H358 cells at 1 uM by mass spectrometry based pull down assay. It is filed as cell-based.
T-complex protein 1 subunit epsilon (Homo sapiens), sequence (P48643 whole entry, one chain of several): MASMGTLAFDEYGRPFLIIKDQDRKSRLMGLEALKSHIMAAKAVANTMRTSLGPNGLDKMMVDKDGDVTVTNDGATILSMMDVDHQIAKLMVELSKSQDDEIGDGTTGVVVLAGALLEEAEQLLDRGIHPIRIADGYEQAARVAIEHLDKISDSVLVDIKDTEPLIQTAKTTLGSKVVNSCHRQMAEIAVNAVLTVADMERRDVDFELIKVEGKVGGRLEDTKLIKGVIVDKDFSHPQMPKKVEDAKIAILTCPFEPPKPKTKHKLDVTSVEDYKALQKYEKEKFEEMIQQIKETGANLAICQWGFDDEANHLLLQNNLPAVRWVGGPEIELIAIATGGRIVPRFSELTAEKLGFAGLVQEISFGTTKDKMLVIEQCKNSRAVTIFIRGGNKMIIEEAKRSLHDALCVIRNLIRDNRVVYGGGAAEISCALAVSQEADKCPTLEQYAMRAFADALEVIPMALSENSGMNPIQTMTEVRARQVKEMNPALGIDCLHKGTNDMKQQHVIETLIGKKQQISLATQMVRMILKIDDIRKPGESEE
The next assay has as its target Agrin (Homo sapiens) (UniProt O00468). The assay is described as follows: Binding affinity to AGRN in human NCI-H358 cells at 1 uM by mass spectrometry based pull down assay. It is filed as cell-based. In a few lines: (§2)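 NCI-H23 or NCI-H358 cells were grown and lysed. Lysates were incubated overnight at 4 °C with 1 μM biotinylated covalent probe or DMSO, then pulled down on streptavidin beads. Proteins were run on polyacrylamide gels and stained with Coomassie. Bands were excised, digested and identified by mass spectrometry.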

Assay [8] has as its target F-actin-capping protein subunit alpha-1 (Homo sapiens) (UniProt P52907). The assay is described as follows: Binding affinity to CAPZA1 in human NCI-H358 cells at 1 uM by mass spectrometry based pull down assay. It is filed as cell-based.
The target in assay [9] is T2, Dual specificity mitogen-activated protein kinase kinase 7 (Homo sapiens) (UniProt O14733).
T2 sequence (whole entry): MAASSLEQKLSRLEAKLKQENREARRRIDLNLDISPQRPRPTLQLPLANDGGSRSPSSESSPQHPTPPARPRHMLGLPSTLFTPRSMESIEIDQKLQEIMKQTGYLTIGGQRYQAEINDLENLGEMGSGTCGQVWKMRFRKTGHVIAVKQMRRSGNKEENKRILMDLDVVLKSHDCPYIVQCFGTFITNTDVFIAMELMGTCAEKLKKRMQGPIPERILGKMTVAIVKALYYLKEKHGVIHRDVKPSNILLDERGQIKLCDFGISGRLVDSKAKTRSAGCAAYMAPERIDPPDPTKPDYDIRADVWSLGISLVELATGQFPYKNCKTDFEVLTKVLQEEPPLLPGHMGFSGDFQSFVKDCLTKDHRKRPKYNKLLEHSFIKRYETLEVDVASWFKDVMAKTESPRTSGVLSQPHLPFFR
The assay is described as follows: Binding affinity to MAP2K7 in human NCI-H358 cells at 1 uM by mass spectrometry based pull down assay. Format: cell-based.

In assay [10] the target is Proteasome activator complex subunit 1 (Homo sapiens) (UniProt Q06323). The experiment in a line: Binding affinity to PSME1 in human NCI-H358 cells at 1 uM by mass spectrometry based pull down assay. Format: cell-based.
The target of assay [11] is Proto-oncogene tyrosine-protein kinase Src (Homo sapiens) (UniProt P12931). The assay is described as follows: Binding affinity to SRC in human NCI-H358 cells at 1 uM by mass spectrometry based pull down assay. It is filed as cell-based.
Proto-oncogene tyrosine-protein kinase Src (Homo sapiens), sequence (P12931 2-536 limits assumed): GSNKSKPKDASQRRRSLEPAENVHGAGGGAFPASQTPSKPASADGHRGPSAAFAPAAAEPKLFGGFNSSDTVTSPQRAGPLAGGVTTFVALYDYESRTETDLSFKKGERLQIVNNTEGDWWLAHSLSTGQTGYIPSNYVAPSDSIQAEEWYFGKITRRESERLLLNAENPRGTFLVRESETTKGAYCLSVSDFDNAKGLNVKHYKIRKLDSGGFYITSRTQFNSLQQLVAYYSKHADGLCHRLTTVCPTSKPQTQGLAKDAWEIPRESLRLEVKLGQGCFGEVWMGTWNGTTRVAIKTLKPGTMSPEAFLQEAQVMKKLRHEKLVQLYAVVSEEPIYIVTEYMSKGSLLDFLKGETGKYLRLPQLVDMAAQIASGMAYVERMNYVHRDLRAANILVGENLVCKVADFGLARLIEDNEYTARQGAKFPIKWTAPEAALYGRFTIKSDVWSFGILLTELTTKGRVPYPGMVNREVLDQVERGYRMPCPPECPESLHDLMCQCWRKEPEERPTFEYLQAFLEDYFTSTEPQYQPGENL
The target in assay [12] is Mitogen-activated protein kinase kinase kinase 20 (Homo sapiens) (UniProt Q9NYL2). The assay is described as follows: Binding affinity to ZAK in human NCI-H358 cells at 1 uM by mass spectrometry based pull down assay. It is filed as cell-based.
Mitogen-activated protein kinase kinase kinase 20 (Homo sapiens), sequence (Q9NYL2 2-800 limits assumed): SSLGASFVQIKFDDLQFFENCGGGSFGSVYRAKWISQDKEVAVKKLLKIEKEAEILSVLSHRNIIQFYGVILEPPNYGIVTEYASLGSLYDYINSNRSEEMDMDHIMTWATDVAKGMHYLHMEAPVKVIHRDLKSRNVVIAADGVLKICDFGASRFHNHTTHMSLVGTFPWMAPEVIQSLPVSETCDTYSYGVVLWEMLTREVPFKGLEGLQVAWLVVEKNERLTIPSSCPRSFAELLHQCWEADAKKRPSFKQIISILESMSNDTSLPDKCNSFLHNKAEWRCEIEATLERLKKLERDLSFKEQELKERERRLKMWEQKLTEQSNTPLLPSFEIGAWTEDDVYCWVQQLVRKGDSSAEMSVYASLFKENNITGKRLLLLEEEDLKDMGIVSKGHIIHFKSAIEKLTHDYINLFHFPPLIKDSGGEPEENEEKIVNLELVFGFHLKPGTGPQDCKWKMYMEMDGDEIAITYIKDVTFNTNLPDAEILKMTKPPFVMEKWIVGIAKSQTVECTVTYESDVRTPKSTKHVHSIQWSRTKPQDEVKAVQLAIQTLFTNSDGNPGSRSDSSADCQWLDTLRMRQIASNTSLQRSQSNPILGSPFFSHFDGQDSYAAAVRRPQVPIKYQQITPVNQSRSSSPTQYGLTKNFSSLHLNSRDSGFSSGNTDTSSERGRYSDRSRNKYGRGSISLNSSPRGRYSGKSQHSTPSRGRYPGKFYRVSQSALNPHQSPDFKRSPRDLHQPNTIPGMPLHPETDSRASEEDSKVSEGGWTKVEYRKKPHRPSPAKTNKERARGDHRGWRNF
Assay [13] deals with Splicing factor 3B subunit 3 (Homo sapiens) (UniProt Q15393). The experiment in a line: Binding affinity to SF3B3 in human NCI-H358 cells at 1 uM by mass spectrometry based pull down assay. It is filed as cell-based.
Assay [14] has as its target TBC1 domain family member 15 (Homo sapiens) (UniProt Q8TC07). The experiment in a line: Binding affinity to TBC1D15 in human NCI-H358 cells at 1 uM by mass spectrometry based pull down assay. It is filed as cell-based.
Assay [15] addresses Fructose-bisphosphate aldolase C (Homo sapiens) (UniProt P09972). The assay is described as follows: Binding affinity to ALDOC in human NCI-H358 cells at 1 uM by mass spectrometry based pull down assay. Format: cell-based.
Assay [16] addresses Transmembrane emp24 domain-containing protein 10 (Homo sapiens) (UniProt P49755). The experiment in a line: Binding affinity to TMED10 in human NCI-H23 cells at 1 uM by mass spectrometry based pull down assay. Format: cell-based.
For assay [17], the target named is Glutathione S-transferase P (Homo sapiens) (UniProt P09211). The experiment in a line: Binding affinity to GSTP1 in human NCI-H23 cells at 1 uM by mass spectrometry based pull down assay. It is filed as cell-based.
Glutathione S-transferase P (Homo sapiens), sequence (P09211 2-210 limits assumed): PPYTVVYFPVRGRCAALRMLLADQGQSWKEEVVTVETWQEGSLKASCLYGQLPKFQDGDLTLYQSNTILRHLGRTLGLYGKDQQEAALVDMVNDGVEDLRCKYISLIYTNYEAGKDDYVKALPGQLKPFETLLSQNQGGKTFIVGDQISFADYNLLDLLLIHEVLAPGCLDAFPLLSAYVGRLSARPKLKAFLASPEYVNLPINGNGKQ
Assay [18] deals with T1, 80S Ribosome (Homo sapiens). The assay is described as follows: Binding affinity to RPL10A in human NCI-H358 cells at 1 uM by mass spectrometry based pull down assay. Format: cell-based.
A further assay deals with NCI-H358. The assay is described as follows: Binding affinity to PSMA7 in human NCI-H358 cells at 1 uM by mass spectrometry based pull down assay. It is filed as cell-based.
Assay [19] deals with Medium-chain specific acyl-CoA dehydrogenase, mitochondrial (Homo sapiens) (UniProt P11310). The experiment in a line: Binding affinity to ACADM in human NCI-H23 cells at 1 uM by mass spectrometry based pull down assay. Format: cell-based. In a few lines:
as §2

Activity calls are given as the source filed them. The rule behind the calls is not given here.

Fructose-bisphosphate aldolase C (Homo sapiens), sequence (P09972 whole entry, the tested form may be a part): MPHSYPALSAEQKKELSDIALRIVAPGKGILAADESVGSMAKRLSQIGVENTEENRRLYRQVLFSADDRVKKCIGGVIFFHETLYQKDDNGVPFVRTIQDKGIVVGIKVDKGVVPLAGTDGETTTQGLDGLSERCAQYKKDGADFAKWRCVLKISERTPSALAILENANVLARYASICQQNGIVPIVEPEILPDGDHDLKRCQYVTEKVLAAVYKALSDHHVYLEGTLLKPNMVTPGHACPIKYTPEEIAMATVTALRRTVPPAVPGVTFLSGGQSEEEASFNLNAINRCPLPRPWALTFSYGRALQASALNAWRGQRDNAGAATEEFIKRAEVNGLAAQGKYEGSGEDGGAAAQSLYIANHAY
Agrin (Homo sapiens), sequence (O00468 whole entry): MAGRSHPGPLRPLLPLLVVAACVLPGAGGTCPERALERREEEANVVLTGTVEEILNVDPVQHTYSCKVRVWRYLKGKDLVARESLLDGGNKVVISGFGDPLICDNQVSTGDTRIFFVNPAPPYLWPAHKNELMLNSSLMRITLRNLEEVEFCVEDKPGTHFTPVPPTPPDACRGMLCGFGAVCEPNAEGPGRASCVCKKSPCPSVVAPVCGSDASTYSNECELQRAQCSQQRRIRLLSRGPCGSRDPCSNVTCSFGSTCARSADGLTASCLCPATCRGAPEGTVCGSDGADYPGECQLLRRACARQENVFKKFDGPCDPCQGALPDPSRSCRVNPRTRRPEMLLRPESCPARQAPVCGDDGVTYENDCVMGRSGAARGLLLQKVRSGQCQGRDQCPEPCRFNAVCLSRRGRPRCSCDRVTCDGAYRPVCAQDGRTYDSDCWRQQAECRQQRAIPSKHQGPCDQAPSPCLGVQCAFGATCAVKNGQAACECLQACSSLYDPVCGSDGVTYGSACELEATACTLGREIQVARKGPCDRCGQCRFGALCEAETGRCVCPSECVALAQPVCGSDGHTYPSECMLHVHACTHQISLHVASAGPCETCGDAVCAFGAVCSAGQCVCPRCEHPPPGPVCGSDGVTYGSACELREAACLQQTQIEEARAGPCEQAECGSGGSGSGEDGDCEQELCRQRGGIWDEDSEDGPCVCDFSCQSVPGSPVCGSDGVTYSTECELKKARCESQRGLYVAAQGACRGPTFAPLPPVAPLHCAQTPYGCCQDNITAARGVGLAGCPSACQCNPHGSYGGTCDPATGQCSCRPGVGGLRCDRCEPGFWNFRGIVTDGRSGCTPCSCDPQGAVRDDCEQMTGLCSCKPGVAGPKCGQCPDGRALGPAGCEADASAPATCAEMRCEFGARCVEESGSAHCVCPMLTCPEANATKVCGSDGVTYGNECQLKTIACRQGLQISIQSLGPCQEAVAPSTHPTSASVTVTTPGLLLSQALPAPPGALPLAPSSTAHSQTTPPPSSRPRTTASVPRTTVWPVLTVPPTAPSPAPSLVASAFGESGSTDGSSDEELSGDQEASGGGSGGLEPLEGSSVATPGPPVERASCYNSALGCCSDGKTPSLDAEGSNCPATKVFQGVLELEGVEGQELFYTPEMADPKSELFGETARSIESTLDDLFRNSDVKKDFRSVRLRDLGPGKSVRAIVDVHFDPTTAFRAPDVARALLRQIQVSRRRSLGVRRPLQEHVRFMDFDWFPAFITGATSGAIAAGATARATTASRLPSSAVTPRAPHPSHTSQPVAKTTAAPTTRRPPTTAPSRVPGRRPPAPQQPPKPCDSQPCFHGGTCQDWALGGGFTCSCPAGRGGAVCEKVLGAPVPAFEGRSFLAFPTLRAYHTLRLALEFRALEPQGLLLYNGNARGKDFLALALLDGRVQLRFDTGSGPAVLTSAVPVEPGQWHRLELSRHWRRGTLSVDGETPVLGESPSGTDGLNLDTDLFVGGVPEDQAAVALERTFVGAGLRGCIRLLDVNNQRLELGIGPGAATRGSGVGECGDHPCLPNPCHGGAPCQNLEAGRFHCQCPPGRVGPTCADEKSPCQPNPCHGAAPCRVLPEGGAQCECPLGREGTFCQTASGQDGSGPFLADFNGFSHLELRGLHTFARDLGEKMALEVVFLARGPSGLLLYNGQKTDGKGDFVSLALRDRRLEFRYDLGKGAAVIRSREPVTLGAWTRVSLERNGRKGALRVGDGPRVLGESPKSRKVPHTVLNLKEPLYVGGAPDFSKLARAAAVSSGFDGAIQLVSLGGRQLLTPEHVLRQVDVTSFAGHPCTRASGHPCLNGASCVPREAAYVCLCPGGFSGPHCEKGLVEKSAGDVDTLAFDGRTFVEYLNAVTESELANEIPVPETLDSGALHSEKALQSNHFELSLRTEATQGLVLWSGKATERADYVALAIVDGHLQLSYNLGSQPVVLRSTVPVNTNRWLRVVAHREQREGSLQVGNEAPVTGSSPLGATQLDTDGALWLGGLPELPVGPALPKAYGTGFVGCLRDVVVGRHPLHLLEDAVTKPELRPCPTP
Cyclin-dependent kinase-like 2 (Homo sapiens), sequence (Q92772 whole entry, the tested form may be a part): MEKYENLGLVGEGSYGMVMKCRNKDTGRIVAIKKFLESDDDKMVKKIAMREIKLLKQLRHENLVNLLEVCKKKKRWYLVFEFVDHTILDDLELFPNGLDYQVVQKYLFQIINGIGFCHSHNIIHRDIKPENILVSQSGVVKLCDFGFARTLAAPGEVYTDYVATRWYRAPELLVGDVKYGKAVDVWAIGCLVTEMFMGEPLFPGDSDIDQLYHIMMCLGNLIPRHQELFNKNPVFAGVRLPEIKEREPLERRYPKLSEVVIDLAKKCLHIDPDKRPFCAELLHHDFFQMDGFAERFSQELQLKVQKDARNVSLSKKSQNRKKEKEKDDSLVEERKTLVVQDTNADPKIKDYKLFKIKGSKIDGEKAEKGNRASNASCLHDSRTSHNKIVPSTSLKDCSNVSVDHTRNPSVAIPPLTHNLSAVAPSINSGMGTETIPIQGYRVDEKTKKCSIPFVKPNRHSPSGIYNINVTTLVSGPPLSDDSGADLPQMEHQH

As for `COc1cc(O)c2c(c1)/C=C/C[C@H](O)[C@H](O)C(=O)/C=C\C[C@H](C)OC2=O`, the Activity in assay [1] was found to be 0.05%; in assay [2], 0.55%; in assay [3], 76%.

For `C=CC(=O)Nc1ccccc1Nc1nc(Nc2ccc(N3CCN(CCOCCOCCOCCNC(=O)CCCC[C@@H]4SC[C@@H]5NC(=O)N[C@@H]54)CC3)cc2)ncc1Cl`, the result (in assay [4]; in [5]; in [6]; in assay [7]; at Agrin (Homo sapiens); in assay [8]) was Active. Besides, the outcome in assay [9], in assay [10], in [11], in assay [12], in assay [13] and in [14] was Active. For the same compound, the result (in assay [15]; in assay [16]; in assay [17]; in assay [18]; in the assay on NCI-H358; in assay [19]) was Active.
